These results are taken from ChEMBL document CHEMBL5696442, “Discovery of type II inhibitors of TGFβ-activated kinase 1 (TAK1) and mitogen-activated protein kinase kinase kinase kinase 2 (MAP4K2)” (J Med Chem, 2015).

Assay [1] addresses T1, Mitogen-activated protein kinase kinase kinase 2 (Homo sapiens) (UniProt Q9Y2U5).
T1 sequence (whole entry): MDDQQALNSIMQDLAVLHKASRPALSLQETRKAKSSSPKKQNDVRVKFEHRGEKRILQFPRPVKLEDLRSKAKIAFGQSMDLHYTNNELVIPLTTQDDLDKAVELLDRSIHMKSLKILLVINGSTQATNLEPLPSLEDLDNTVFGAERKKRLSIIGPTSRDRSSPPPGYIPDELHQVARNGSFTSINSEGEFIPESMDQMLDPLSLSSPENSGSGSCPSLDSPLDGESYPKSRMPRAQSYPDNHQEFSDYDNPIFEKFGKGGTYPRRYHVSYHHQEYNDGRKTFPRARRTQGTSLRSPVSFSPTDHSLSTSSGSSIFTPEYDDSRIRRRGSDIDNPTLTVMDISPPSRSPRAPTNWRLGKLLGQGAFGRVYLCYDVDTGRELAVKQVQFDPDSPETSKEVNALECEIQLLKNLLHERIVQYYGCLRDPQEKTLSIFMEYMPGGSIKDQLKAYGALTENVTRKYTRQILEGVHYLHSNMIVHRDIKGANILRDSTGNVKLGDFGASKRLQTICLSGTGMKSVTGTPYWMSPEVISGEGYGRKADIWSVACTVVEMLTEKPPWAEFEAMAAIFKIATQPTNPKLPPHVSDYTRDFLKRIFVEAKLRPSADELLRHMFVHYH
Kind of assay: Inhibition of MAP3K2 Lys1 labeling site harbouring ELAVKQVQFDPDSPETSKEVNALECEIQLLK in human A-375 cells at 0.05 uM by KiNativ Profiling analysis relative to control. Format: cell-based.

The target of assay [2] is Protein kinase C beta type (Homo sapiens) (UniProt P05771). In words: Inhibition of PKCb Lys2 labeling site in human A-375 cells at 0.5 uM by KiNativ Profiling analysis relative to control. Format: cell-based.
Chain of Protein kinase C beta type (Homo sapiens) (P05771 2-671 limits assumed): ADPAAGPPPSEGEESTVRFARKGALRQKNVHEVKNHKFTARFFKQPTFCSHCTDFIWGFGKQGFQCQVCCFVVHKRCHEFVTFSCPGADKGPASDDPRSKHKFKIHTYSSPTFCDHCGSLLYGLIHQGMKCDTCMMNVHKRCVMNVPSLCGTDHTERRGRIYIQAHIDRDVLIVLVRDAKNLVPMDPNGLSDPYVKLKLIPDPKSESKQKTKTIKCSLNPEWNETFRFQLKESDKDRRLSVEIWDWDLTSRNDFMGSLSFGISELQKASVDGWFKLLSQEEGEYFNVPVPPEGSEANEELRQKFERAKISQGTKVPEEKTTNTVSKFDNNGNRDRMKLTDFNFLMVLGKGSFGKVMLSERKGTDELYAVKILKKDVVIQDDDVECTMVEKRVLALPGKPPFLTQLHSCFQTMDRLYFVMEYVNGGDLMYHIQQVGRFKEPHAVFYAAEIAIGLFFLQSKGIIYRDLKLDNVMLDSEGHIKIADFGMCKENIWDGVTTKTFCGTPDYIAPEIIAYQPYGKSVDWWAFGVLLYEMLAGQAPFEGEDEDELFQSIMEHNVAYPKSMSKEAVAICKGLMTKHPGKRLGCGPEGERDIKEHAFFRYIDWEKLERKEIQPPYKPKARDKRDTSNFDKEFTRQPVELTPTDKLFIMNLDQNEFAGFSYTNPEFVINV
The target of assay [3] is MAP/microtubule affinity-regulating kinase 3 (Homo sapiens) (UniProt P27448). In words: Inhibition of MARK3 Lys2 labeling site in human A-375 cells at 5 uM by KiNativ Profiling analysis relative to control. Format: cell-based.
Chain of MAP/microtubule affinity-regulating kinase 3 (Homo sapiens) (P27448 whole entry, looked up): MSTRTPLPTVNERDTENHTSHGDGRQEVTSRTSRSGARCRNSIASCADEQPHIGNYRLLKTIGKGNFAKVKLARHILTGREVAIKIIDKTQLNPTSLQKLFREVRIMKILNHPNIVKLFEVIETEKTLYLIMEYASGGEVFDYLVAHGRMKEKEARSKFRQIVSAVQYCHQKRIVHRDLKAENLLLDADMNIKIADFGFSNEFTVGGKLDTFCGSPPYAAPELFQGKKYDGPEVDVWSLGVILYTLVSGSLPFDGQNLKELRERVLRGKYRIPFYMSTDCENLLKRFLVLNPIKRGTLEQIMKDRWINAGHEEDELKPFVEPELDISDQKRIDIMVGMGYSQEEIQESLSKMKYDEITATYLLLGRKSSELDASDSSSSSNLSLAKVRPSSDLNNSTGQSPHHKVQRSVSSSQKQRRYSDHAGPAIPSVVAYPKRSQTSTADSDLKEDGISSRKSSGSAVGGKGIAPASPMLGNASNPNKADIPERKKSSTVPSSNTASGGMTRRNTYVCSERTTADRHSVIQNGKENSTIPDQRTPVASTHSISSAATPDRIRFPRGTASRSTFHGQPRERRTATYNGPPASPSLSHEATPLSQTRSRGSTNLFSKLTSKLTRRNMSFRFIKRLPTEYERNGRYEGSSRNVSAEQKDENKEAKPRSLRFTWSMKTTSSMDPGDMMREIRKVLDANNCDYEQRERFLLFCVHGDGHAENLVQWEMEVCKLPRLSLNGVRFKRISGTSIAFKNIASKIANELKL
Assay [4] has as its target Protein kinase C alpha type (Homo sapiens) (UniProt P17252). In words: Inhibition of PKCa Lys2 labeling site in human A-375 cells at 0.05 uM by KiNativ Profiling analysis relative to control. Format: cell-based.
Assay [5] addresses Cyclin-dependent kinase 8 (Homo sapiens) (UniProt P49336). In words: Inhibition of CDK8 Lys2 labeling site in human A-375 cells at 0.05 uM by KiNativ Profiling analysis relative to control. Format: cell-based.
Assay [6] deals with T2, Mitogen-activated protein kinase 13 (Homo sapiens) (UniProt O15264).
T2 sequence (whole entry): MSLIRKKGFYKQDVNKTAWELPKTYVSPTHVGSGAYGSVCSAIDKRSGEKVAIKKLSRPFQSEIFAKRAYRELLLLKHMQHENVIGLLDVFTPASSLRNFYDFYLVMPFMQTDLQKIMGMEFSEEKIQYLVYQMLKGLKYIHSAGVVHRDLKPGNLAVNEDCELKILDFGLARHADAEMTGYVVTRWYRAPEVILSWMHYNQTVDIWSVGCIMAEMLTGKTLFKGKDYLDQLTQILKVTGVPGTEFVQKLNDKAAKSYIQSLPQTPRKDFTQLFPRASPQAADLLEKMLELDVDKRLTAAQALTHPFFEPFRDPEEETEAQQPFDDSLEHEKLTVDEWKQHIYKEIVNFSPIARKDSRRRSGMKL
In words: Inhibition of p38 delta Lys2 labeling site in human A-375 cells at 0.05 uM by KiNativ Profiling analysis relative to control. Format: cell-based.

Assay [7] concerns the target T3, Dual specificity mitogen-activated protein kinase kinase 5 (Homo sapiens) (UniProt Q13163).
T3 sequence (whole entry): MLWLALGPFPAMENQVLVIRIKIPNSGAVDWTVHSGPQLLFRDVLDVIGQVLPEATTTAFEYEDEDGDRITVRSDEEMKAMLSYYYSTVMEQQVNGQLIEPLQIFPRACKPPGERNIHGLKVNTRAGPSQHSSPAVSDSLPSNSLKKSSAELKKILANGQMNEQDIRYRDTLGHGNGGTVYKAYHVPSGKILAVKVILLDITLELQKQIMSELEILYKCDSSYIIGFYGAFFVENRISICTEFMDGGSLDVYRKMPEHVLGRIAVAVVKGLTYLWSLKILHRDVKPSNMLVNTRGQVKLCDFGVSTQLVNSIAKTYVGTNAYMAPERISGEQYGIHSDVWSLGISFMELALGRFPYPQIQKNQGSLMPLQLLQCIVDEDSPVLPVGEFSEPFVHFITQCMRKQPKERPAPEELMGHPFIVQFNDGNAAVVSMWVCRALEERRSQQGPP
Kind of assay: Inhibition of MAP2K5 Lys2 labeling site in human A-375 cells at 0.05 uM by KiNativ Profiling analysis relative to control. Format: cell-based.

Assay [8] deals with Tyrosine-protein kinase Fer (Homo sapiens, UniProt P16591). Kind of assay: Inhibition of FER Lys1 labeling site harbouring TSVAVKTCKEDLPQELKin human A-375 cells at 0.5 uM by KiNativ Profiling analysis relative to control. Format: cell-based.
Chain of Tyrosine-protein kinase Fer (P16591 whole entry, looked up): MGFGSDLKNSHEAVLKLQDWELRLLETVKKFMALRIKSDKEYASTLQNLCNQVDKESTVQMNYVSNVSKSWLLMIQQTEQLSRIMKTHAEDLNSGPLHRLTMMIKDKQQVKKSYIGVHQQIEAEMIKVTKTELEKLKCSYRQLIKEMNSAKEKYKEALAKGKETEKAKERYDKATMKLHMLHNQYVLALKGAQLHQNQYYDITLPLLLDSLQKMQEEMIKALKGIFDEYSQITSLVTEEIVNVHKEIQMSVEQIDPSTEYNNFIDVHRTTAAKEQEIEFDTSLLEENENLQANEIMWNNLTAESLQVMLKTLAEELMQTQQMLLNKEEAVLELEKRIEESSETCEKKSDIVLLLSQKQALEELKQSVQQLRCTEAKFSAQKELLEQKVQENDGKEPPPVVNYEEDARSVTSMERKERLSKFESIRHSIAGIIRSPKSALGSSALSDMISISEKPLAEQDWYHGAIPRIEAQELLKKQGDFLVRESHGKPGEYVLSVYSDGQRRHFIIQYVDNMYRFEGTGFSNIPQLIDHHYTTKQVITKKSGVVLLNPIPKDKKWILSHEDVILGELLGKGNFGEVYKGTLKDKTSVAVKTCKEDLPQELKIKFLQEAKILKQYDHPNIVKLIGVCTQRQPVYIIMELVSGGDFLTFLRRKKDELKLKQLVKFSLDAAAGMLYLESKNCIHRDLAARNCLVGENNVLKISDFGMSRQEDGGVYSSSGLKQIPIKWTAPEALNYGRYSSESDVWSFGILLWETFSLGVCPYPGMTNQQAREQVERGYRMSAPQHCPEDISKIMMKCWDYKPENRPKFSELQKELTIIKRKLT
Assay [9] relates to GEN2.2. In words: Inhibition of CL097 induced p-105 phosphorylation level in human GEN2.2 cells at 1 uM preincubated with compound for 1 hr followed by CL097 stimulation and measured after 30 mins by Western blot analysis. Format: functional, cell-based. In a few lines: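 Gen2.2 cells were pretreated with compound at 1 μM for 1 h, then stimulated with CL097 for 30 min. Lysates were analysed by Western blot for phosphorylation of p105, p38 and JNK1/2.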

In assay [10] the target is T4, Mitogen-activated protein kinase kinase kinase 7 (Homo sapiens) (UniProt O43318).
T4 sequence (whole entry): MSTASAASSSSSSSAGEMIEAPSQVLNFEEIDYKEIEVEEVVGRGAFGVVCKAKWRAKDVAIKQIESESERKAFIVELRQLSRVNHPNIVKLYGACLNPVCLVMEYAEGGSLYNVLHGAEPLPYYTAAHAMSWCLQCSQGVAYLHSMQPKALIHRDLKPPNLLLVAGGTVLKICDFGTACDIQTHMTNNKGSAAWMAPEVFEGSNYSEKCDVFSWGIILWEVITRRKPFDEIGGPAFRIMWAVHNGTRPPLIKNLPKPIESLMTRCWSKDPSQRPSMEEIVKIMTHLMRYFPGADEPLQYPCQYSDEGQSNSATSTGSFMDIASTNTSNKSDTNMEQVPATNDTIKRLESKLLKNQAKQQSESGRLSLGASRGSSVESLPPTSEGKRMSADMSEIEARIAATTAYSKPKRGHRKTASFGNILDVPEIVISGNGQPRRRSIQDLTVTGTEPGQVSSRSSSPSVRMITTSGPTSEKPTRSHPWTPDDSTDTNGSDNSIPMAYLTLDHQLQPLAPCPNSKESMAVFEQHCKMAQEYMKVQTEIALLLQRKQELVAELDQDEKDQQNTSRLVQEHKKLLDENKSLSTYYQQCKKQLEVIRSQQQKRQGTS
In words: Inhibition of TAK1 Lys2 labeling site in human Huh-7 cell lysate at 1 uM by KiNativ Profiling analysis relative to control. Format: subcellular.

Calls of active or inactive are those of the source. The rule behind the calls is not given here.

Chain of Cyclin-dependent kinase 8 (Homo sapiens) (P49336 whole entry): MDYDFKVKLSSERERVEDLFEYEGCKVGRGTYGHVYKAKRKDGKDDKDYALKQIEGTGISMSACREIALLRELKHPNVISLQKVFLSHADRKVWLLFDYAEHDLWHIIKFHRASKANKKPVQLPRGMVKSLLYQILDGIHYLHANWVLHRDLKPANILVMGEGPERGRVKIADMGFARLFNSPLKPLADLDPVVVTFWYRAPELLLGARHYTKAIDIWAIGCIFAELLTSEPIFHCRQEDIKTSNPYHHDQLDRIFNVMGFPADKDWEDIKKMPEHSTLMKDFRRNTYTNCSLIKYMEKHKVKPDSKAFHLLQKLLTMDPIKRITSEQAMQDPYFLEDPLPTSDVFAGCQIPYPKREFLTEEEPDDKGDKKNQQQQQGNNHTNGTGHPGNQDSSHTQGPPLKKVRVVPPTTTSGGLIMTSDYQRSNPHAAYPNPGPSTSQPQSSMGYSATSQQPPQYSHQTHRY

As to `CCN1CCN(Cc2ccc(NC(=O)c3ccc(C)c(/C=C/c4cnc5[nH]ccc5c4OC)c3)cc2C(F)(F)F)CC1`, the inhibition was 5.2% in [1]; 48.2% in assay [2]; 8.9% in [3]; 58% in [4]; -9.4% in assay [5]; 24.3% in [6]. The inhibition is -5.6% in assay [7] and 23.3% in assay [8].

`CCN1CCN(Cc2ccc(NC(=O)c3ccc(C)c(Oc4ccnc5[nH]ccc45)c3)cc2C(F)(F)F)CC1`: the inhibition worked out at 11.8% in [1]; 65% in assay [2]; 7.8% in assay [3]; 45.3% in assay [4]; 32.1% in assay [5]; 64.9% in assay [6]. Also, the inhibition in assay [7] was determined as 19.1%; in [8] it was 88.5%. Besides, the inhibition entry in [9] was “Active”.

`CNc1cc(Oc2cc(C(=O)Nc3cc(-n4cnc(C)c4)cc(C(F)(F)F)c3)ccc2C)ncn1`: in assay [10], the inhibition was determined as 29.3%. Also, in assay [9], the inhibition entry is “inactive”.

Take `CNc1cc(Oc2cc(C(=O)Nc3cc(N4CCN(C)CC4)cc(C(F)(F)F)c3)ccc2C)ncn1`: the inhibition in assay [10] is 7%.
